Test [1] concerns the target T1, Sodium-dependent serotonin transporter (Homo sapiens, UniProt P31645). Kind of test: biochemical. It counts as cell-based, HEK293.
Test [2] deals with T1, Sodium-dependent serotonin transporter. Put plainly: biochemical. The class given is cell-based, HEK293. This is another data set of the same source.
The target in test [3] is Sodium-dependent dopamine transporter (Homo sapiens, UniProt Q01959). Put plainly: Displacement of [3H]WIN-35428 from human DAT expressed in HEK293 cells. It counts as cell-based. In short, it runs like this:
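Stably transfected HEK293 membrane preparation (50-80 ug protein/tube) in 50 mM Tris-HCl pH 7.4, 100 mM NaCl. 0.5 nM radioligand with 6-12 test concentrations, on ice for 120 min. Nonspecific: 10 uM GBR12909. GF/B filtration, ice-cold Tris washes, scintillation counting. Triplicates per experiment; IC50 by iterative nonlinear fitting, converted to Ki.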
In general terms: Loss of bound radioactivity is the signal in a displacement assay; it reports binding, not function.

For test [4], the target named is Sodium-dependent noradrenaline transporter (Homo sapiens, UniProt P23975). Kind of test: Displacement of [3H]nisoxetine from human NET expressed in HEK293 cells. It counts as cell-based. In short, it runs like this: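 Stably transfected HEK293 membrane preparation (50-80 ug protein/tube) in 50 mM Tris-HCl pH 7.4, 120 mM NaCl, 5 mM KCl. 0.5 nM radioligand with 6-12 test concentrations, 21 °C for 60 min. Nonspecific: 100 uM protriptyline. GF/B filtration, scintillation counting. Triplicates per experiment; IC50 by nonlinear fitting, converted to Ki.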
Chain of Sodium-dependent noradrenaline transporter (P23975 whole entry): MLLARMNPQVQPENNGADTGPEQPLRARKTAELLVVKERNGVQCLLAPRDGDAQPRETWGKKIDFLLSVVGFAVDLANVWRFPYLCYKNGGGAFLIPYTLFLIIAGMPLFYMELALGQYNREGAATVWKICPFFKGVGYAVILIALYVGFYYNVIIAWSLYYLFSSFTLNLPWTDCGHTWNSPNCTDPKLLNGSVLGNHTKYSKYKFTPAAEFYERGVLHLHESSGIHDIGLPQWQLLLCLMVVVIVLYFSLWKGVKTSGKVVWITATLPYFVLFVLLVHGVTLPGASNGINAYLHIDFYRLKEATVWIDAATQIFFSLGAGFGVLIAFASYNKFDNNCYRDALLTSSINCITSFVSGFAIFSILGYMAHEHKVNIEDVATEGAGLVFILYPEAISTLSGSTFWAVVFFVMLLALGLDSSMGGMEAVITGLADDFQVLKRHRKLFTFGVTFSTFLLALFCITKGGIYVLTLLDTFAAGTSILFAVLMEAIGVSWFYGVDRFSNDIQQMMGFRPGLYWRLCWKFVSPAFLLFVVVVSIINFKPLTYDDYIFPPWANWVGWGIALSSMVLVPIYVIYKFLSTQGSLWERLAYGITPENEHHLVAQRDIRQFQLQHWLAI

Test [5] deals with T2, 5-hydroxytryptamine receptor 1A (Rattus norvegicus, UniProt P19327).
T2 sequence (P19327 whole entry): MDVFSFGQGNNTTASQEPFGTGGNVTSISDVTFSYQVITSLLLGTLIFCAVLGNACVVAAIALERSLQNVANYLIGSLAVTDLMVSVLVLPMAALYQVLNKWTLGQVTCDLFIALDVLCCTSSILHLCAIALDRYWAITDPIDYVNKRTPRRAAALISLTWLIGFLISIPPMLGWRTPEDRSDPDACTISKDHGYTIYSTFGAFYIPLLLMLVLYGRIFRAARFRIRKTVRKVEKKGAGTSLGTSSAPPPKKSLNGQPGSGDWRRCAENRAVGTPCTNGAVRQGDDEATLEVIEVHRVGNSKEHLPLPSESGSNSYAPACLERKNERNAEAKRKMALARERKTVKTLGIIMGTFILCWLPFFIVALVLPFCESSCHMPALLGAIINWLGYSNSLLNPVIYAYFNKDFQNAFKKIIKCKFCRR
Kind of test: Displacement of [3H]8-OH-DPAT from 5HT1A receptor in rat cortical membrane. It counts as cell membranes. In short, it runs like this:
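Cortex from female SPRD rats (~200 g), homogenized and washed in 50 mM Tris-HCl pH 7.4. Membranes in 50 mM Tris-HCl pH 7.4, 4 mM CaCl2, 0.1% ascorbic acid with 0.3 nM radioligand and 6-12 test concentrations, 21 °C for 60 min. Nonspecific: 10 uM serotonin. GF/B filtration, scintillation counting.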

Seven molecules from ChEMBL document CHEMBL1150402, “Carbon-11 labeled indolylpropylamine analog as a new potential PET agent for imaging of the serotonin transporter” (Bioorg Med Chem, 2008) can be followed below.

T1 sequence (P31645 whole entry): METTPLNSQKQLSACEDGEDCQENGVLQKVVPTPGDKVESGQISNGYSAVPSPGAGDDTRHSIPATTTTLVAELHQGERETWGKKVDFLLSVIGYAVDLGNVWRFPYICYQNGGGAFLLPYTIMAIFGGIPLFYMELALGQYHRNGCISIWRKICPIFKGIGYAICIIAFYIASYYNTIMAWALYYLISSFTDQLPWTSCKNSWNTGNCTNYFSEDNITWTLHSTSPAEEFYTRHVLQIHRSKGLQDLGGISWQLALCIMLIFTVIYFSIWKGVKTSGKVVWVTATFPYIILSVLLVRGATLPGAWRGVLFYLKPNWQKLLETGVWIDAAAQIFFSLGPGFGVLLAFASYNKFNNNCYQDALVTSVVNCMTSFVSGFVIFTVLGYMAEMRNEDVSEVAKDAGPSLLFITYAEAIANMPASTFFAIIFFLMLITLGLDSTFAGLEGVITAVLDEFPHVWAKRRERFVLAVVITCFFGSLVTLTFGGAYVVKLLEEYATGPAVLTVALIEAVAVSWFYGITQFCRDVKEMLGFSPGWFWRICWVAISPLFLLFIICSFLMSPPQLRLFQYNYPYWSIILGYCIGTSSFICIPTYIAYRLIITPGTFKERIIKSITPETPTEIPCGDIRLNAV
Chain of Sodium-dependent dopamine transporter (Q01959 whole entry): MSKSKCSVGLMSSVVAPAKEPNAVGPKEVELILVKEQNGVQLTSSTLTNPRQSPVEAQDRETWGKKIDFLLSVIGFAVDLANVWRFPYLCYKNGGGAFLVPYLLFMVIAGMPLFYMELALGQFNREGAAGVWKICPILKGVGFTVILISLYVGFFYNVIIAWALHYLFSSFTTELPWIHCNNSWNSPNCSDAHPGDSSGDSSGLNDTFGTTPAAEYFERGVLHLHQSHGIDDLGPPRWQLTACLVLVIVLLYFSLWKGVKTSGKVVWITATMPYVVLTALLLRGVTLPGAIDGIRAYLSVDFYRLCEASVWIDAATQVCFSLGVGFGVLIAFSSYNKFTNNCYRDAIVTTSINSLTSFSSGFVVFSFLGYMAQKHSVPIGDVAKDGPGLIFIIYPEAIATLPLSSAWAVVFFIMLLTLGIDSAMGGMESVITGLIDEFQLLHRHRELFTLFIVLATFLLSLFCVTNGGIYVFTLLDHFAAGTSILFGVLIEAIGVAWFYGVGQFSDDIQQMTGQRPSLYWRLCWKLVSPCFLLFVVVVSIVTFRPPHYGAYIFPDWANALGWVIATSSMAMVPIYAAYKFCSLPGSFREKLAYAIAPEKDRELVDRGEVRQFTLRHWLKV

In the case of `[11CH3]Oc1ccc2c(c1)CCN(CCCc1c[nH]c3ccc(F)cc13)C2`, the inhibition constant Ki in test [1] was found to be 4.11 nM; in test [2], 25.3 nM; in test [3], 2490 nM; in test [4] it was 1680 nM; in test [5] it was 54 nM.
For `[11CH3]Oc1cccc2c1CCN(CCCc1c[nH]c3ccc(Br)cc13)C2`, in that order: 1910 nM, 2980 nM, 3490 nM, 6600 nM and 1990 nM.
For `[11CH3]Oc1ccc2c(c1)CCN(CCCc1c[nH]c3ccc(Br)cc13)C2`, the inhibition constant (Ki) came to 11.4 nM in test [1]; 13.3 nM in test [2]; 1030 nM in test [3]; 2770 nM in test [4]; 50 nM in test [5].
Regarding `[11CH3]Oc1cccc2c1CCN(CCCc1c[nH]c3ccc(I)cc13)C2`, the Ki stood at 213 nM in test [1]; 2660 nM in test [2]; 1160 nM in test [3]; 1810 nM in test [4]; 1120 nM in test [5].
For the molecule `[11CH3]Oc1cccc2c1CCN(CCCc1c[nH]c3ccc(F)cc13)C2`, the Ki in test [1] came to 6.46 nM; in test [2], 44.7 nM; in test [3], 1480 nM; in test [4], 2880 nM; in test [5], 164 nM.
As to `[11CH3]Oc1ccc2c(c1)CCN(CCCc1c[nH]c3ccc(I)cc13)C2`, the Ki in test [1] was 374 nM; in test [2] it was 1110 nM; in test [3], 3650 nM; in test [4], 712 nM; in test [5], 685 nM.
Take `CNC(C)Cc1ccc2c(c1)OCO2` (configuration not stated) [MIDOMAFETAMINE]: the Ki was determined as 0.73 nM in test [1] and 2.03 nM in test [2].

By Ki is commonly meant the equilibrium dissociation constant of an inhibitor or competing ligand from its target. Low readings indicate a stronger hold on the target, high ones a looser hold on the target.
